Series [1] can be described thus: Half-life period was measured in 30 mM sodium borate buffer at pH 8.9 at 37 degree C. The class given is ADME.
Series [2] in a line: Half-life period was measured in 30 mM TRIS buffer at pH 6.9 at 37 degree C. The class given is ADME.
The nature of series [3]: Partition coefficient was measured. The class given is ADME. Conditions: octanol/water. In short, it runs like this:
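Compound dissolved in 1-octanol and mixed with equal volume of phosphate buffer (10 mmol, pH 6.8). Vortexed 10 min, phases separated by centrifugation. Each phase analysed by reversed-phase HPLC (UV 265 nm). Pa taken as the quotient of peak areas.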

The nature of series [4]: Half-life period was measured in 30 mM sodium phosphate buffer at pH 7.3 at 37 degree C. It counts as ADME.
Series [5] in a line: Half-life period was measured in RPMI-1640 culture medium at 37 degree C without FCS. It counts as ADME. As to conditions: RPMI-1640 culture medium without FCS.
The subject of series [6] is CCRF-CEM. Description: The cytotoxicity was measured on wild type CEM/O cells. As to conditions: Homo sapiens. It counts as functional.
Series [7] deals with CCRF-CEM. Description: Antiviral activity was measured on HIV-2 in wild-type CEM/O cells. The class given is functional, cell-based, Homo sapiens.
The nature of series [8]: Half-life period was measured in RPMI-1640 culture medium at 37 degree C with 10% heat-inactivated fetal calf serum.. It counts as ADME. As to conditions: cattle.
In series [9] the test system is CCRF-CEM. Description: (§1) Antiviral activity was measured on HIV-2 in mutant thymidine kinase-deficient CEM/TK- cells. As to conditions: Homo sapiens. The class given is functional, cell-based.
The test system of series [10] is CCRF-CEM. Description: Antiviral activity was measured on HIV-1 in wild-type CEM/O cells. The class given is functional, cell-based, Homo sapiens.
For series [11], the system named is CCRF-CEM. The description is as §1. It counts as functional, cell-based. As to conditions: Homo sapiens. In short, it runs like this: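 CEM/O or TK-deficient CEM/TK- cells at 4 × 10⁵ cells/mL infected with HIV-1 (HTLV-IIIB) or HIV-2 (LAV 2) at ~100 CCID50/mL. Infected suspension mixed 1:1 with serial compound dilutions. Giant cell formation scored microscopically after 4 days.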
The source holds these as a separate data set.

The subject of series [12] is MT4. Description: Antiviral activity was measured on HIV-1 in MT-4 cells. The class given is functional, cell-based. Conditions: Homo sapiens.
In series [13] the test system is MT4. Description: Antiviral activity was measured on HIV-2 in MT-4 cells. It counts as functional, cell-based. As to conditions: Homo sapiens.
In series [14] the test system is CCRF-CEM. Description: Antiviral activity was measured on HIV-2 in mutant thymidine kinase-deficient CEM/TK- cells for S configuration. It counts as functional, cell-based. Conditions: Homo sapiens.
Series [15] has as its system CCRF-CEM. Description: The cytotoxicity was measured on wild type CEM/O cells for R configuration. The class given is functional. Conditions: Homo sapiens.
For series [16], the system named is CCRF-CEM. Description: Antiviral activity was measured on HIV-1 in wild-type CEM/O cells for R configuration. It counts as functional, cell-based. Conditions: Homo sapiens.
In series [17] the test system is CCRF-CEM. Description: Antiviral activity was measured on HIV-2 in mutant thymidine kinase-deficient CEM/TK- cells for R configuration. It counts as functional, cell-based. Conditions: Homo sapiens.
The subject of series [18] is CCRF-CEM. Description: Antiviral activity was measured on HIV-2 in wild-type CEM/O cells for R configuration. The class given is functional, cell-based. Conditions: Homo sapiens.
Series [19] has as its system CCRF-CEM. Description: Antiviral activity was measured on HIV-2 in wild-type CEM/O cells for S configuration. As to conditions: Homo sapiens. The class given is functional, cell-based.
Series [20] concerns CCRF-CEM. Description: Antiviral activity was measured on HIV-1 in wild-type CEM/O cells for S configuration. Conditions: Homo sapiens. The class given is functional, cell-based.
Series [21] concerns CCRF-CEM. Description: The cytotoxicity was measured on wild type CEM/O cells for S configuration. The class given is functional. Conditions: Homo sapiens.
Series [22] relates to MT4. Description: Antiviral activity was measured on HIV-1 in MT-4 cells for R configuration. The class given is functional, cell-based. Conditions: Homo sapiens.
The test system of series [23] is MT4. Description: Antiviral activity was measured on HIV-2 in MT-4 cells for R configuration. The class given is functional, cell-based. As to conditions: Homo sapiens.
Series [24] deals with CCRF-CEM. Description: The cytotoxicity was measured on wild type CEM/O cells. The class given is functional. Conditions: Homo sapiens.

Bounds are passed on as bounds.

As for `COc1ccc2c(c1)COP(=O)(OC[C@@H]1C=C[C@H](n3cc(C)c(=O)[nH]c3=O)O1)O2` (stereo partly specified), the half-life in series [1] was 1.07 h; in [2], 28.3 h; in [4], 7.2 h; in [5], 7.2 h; in [8] it was 4.3 h. The compound further registered a Pa in [3] of 2.3. In the series on CCRF-CEM [6], this compound registered a CC50 of 39000 nM. Also, the EC50 is 700 nM in the series with CCRF-CEM [7] (Homo sapiens, CCRF-CEM); 800 nM in the series on CCRF-CEM [9]; 180 nM in the series with CCRF-CEM [10] (Homo sapiens, CCRF-CEM).
Regarding `Cc1ccc2c(c1)COP(=O)(OC[C@@H]1C=C[C@H](n3cc(C)c(=O)[nH]c3=O)O1)O2` (stereo partly specified), the Pa in series [3] is listed as 5.4.
`Cc1cn(C2C=CC(COP3(=O)OCc4cc(Cl)ccc4O3)O2)c(=O)[nH]c1=O` (stereo unspecified): the concentration for a half-maximal effect (EC50) in the series on CCRF-CEM [11] stood at 2670 nM; in the series with MT4 [12], 31 nM; in the series with CCRF-CEM [7] (Homo sapiens, CCRF-CEM), 1400 nM; with MT4 [13], 38 nM. In series [3], this compound registered a Pa of 7.6. In the series on CCRF-CEM [6], this compound gave a CC50 of 49000 nM.
In turn, `Cc1cc(C)c2c(c1)COP(=O)(OCC1C=CC(n3cc(C)c(=O)[nH]c3=O)O1)O2` (stereo unspecified) had a Pa in series [3] of 15.3.
In the case of `COc1ccc(O)c(CO)c1`, in the series on CCRF-CEM [6], the cytotoxic concentration (CC50) is 158000 nM. For the same compound, the EC50 was above 250000 nM in the series on CCRF-CEM [7] (Homo sapiens, CCRF-CEM) and above 250000 nM in the series on CCRF-CEM [10] (Homo sapiens, CCRF-CEM).
Consider `Cc1cccc(CO)c1O`, for which the CC50 in the series with CCRF-CEM [6] was above 250000 nM. For the same compound, the concentration for a half-maximal effect (EC50) in the series with CCRF-CEM [7] (Homo sapiens, CCRF-CEM) is above 250000 nM; with CCRF-CEM [10] (Homo sapiens, CCRF-CEM) it was above 250000 nM.
Regarding `COc1cccc2c1OP(=O)(OCC1C=CC(n3cc(C)c(=O)[nH]c3=O)O1)OC2` (stereo unspecified), the EC50 came to 9670 nM with CCRF-CEM [14]; 140 nM with CCRF-CEM [16]; 120 nM with CCRF-CEM [17]; 170 nM in the series with CCRF-CEM [18]; 1030 nM in the series on CCRF-CEM [19]; 420 nM in the series with CCRF-CEM [7] (Homo sapiens, CCRF-CEM). For the same compound, the EC50 was 470 nM in the series on CCRF-CEM [20]; 170 nM with CCRF-CEM [9]; 170 nM in the series with CCRF-CEM [10] (Homo sapiens, CCRF-CEM). The CC50 with CCRF-CEM [15] came out at 38000 nM; with CCRF-CEM [6], 35000 nM; in the series with CCRF-CEM [21], 84000 nM. Besides, the half-life is 0.4 h in series [1]; 9.5 h in [2]; 1.4 h in [4]; 3.2 h in [5]; 2 h in series [8]. In [3], this compound registered a Pa of 1.4.
Take `Cc1cn([C@H]2C=C[C@@H](COP3(=O)OCc4cc([N+](=O)[O-])ccc4O3)O2)c(=O)[nH]c1=O` (stereo partly specified): the EC50 with CCRF-CEM [11] stood at 40000 nM; in the series on CCRF-CEM [7] (Homo sapiens, CCRF-CEM), 400 nM; in the series with CCRF-CEM [10] (Homo sapiens, CCRF-CEM), 290 nM. This compound also came in with a Pa in [3] of 1.5. This compound also had a CC50 in the series on CCRF-CEM [6] of 75000 nM.
As for `Cc1cn([C@H]2C=C[C@@H](COP3(=O)OCc4ccccc4O3)O2)c(=O)[nH]c1=O` (stereo partly specified), in [3], the Pa was 1.9.
For `Cc1cccc2c1OP(=O)(OC[C@@H]1C=C[C@H](n3cc(C)c(=O)[nH]c3=O)O1)OC2` (stereo partly specified), the half-maximal effective concentration (EC50) in the series with CCRF-CEM [14] worked out at 700 nM; with CCRF-CEM [16] it was 80 nM; in the series on MT4 [12], 28 nM; in the series with CCRF-CEM [17], 63 nM; in the series on CCRF-CEM [18], 67 nM; in the series with CCRF-CEM [19], 1100 nM. Moreover, the EC50 with CCRF-CEM [7] (Homo sapiens, CCRF-CEM) amounted to 120 nM; in the series on CCRF-CEM [20], 420 nM; in the series on CCRF-CEM [9], 93 nM; in the series with MT4 [22] it was 12 nM; with MT4 [23], 11 nM; with CCRF-CEM [10] (Homo sapiens, CCRF-CEM), 87 nM. In the series with MT4 [13], this compound showed an EC50 of 33 nM. Further, the CC50 was 11000 nM in the series with CCRF-CEM [15], 21000 nM in the series on CCRF-CEM [6] and 76000 nM in the series on CCRF-CEM [21]. Further, the half-life in [1] was 1.5 h; in [2], 68.5 h; in series [4] it was 10.2 h; in series [5] it was 16 h; in series [8], 9.1 h. Further, in series [3], the Pa turned out to be 5.1.
Turning to `OCc1ccccc1O` [SALICYL ALCOHOL], the CC50 with CCRF-CEM [6] is above 250000 nM. The EC50 in the series with CCRF-CEM [7] (Homo sapiens, CCRF-CEM) is above 250000 nM; in the series with CCRF-CEM [10] (Homo sapiens, CCRF-CEM) it was above 250000 nM.
For the compound `Cc1cn([C@H]2C=C[C@@H](CO)O2)c(=O)[nH]c1=O` [STAVUDINE], the concentration giving a half-maximal response (EC50) worked out at 18 nM with MT4 [12]; 260 nM in the series with CCRF-CEM [7] (Homo sapiens, CCRF-CEM); 260 nM in the series with CCRF-CEM [7] (ccrf-cem); 15000 nM with CCRF-CEM [9]; 180 nM in the series with CCRF-CEM [10] (Homo sapiens, CCRF-CEM); 180 nM with CCRF-CEM [10] (ccrf-cem). The compound further gave an EC50 in the series with MT4 [13] of 22 nM. This compound also had a Pa in series [3] of 0.15. Moreover, the cytotoxic concentration (CC50) in the series on CCRF-CEM [6] and in the series with CCRF-CEM [24] was 56000 nM in each case.
For `Cc1cn([C@H]2C[C@H](N=[N+]=[N-])[C@@H](CO)O2)c(=O)[nH]c1=O` [ZIDOVUDINE], in the series on CCRF-CEM [6], the half-maximal cytotoxic concentration (CC50) was above 100000 nM. For the same compound, the EC50 in the series with CCRF-CEM [9] is above 100000 nM; with CCRF-CEM [10] (Homo sapiens, CCRF-CEM), 7 nM.

For the origin of these results see ChEMBL document CHEMBL1131531, “cycloSal-2',3'-dideoxy-2',3'-didehydrothymidine monophosphate (cycloSal-d4TMP): synthesis and antiviral evaluation of a new d4TMP delivery system” (J Med Chem, 1998).
